Test results from ChEMBL document CHEMBL1124035, “1-Amino-substituted 4-methyl-5H-pyrido[4,3-b]indoles (gamma-carbolines) as tricyclic analogues of ellipticines: a new class of antineoplastic agents” (1988).

Assays:
[1] = system: Calf thymus DNA; test: Apparent DNA affinity constant; type: nucleic-acid assay; details: Bos taurus
Summary of the method: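 Apparent DNA affinity constant was measured by competition with ethidium bromide. Buffer was 20 mM Na2HPO4/NaH2PO4, 0.1 M NaCl, 1 mM EDTA, pH 7.4, with calf thymus DNA at 10 μg/mL. Values are given in 10^6 M⁻¹.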

[2] = system: L1210; test: Ability to reduce the cell count to 50% in L1210 culture cells; type: functional; details: Mus musculus, read-out: ID50 (the source's name)
Summary of the method: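 L1210 cells in exponential growth in RPMI 1640 with 2 mM glutamine, penicillin/streptomycin and 10% FCS, 37 °C, 5% CO2. Drugs dissolved in distilled water were added to cells at 0.8 × 10^5 cells/mL for 48 h, then cells were counted. ID50 is the concentration halving cell proliferation versus controls, from regression of dose-response data; mean of two independent experiments.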

[3] = system: Mus musculus; test: Antitumor activity against P388 leukemia in mice at a dose of 12 mg/kg administered intraperitoneally for 5 days; type: functional; details: route intraperitoneal
Summary of the method: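 CDF1 hybrid male or female mice, 10 per group, were inoculated ip with 10^6 viable P388 cells on day 0. Drugs in distilled water were given ip (0.1 mL/10 g body weight) daily D1-5. Vehicle, 5-fluorouracil and BD 84 were given the same way. T/C = median survival day of treated / controls × 100; T/C > 128% was significant; cures counted at D60.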

[4] = system: Mus musculus; test: Antitumor activity against P388 leukemia in mice at a dose of 24 mg/kg administered intraperitoneally for 5 days; type: functional; details: route intraperitoneal
Summary of the method: (§1)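 CDF1 hybrid male or female mice, 10 per group, were inoculated ip on day 0 with 10^6 viable P388 leukemia cells. Drug in distilled water was given ip (0.1 mL/10 g body weight) daily on days 1-5, with vehicle, 5-fluorouracil and BD 84 controls given the same way. T/C = median survival of treated/controls × 100; T/C > 128% counted as significant.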

[5] = system: Mus musculus; test: Antitumor activity against P388 leukemia in mice at a dose of 6 mg/kg administered intraperitoneally for 5 days; type: functional; details: route intraperitoneal; summary of the method: as §1
[6] = system: Mus musculus; test: Antitumor activity against P388 leukemia in mice at a dose of 50 mg/kg administered intraperitoneally for 5 days; type: functional, organism-based; parameters: dose 50 mg/kg; summary of the method: as §1

| K aff [1] [M⁻¹] | IC50 [2] [nM] | Compound | T/C [3] [%] | T/C [4] [%] | T/C [5] [%] | T/C [6] |
| --- | --- | --- | --- | --- | --- | --- |
| 150000 | 350 | Cc1cnc(NCCCN(C)C)c2c3ccccc3n(C)c12 | 114 | 131 | 107 | Toxic |
| 300000 | 500 | COc1ccc2c(c1)c1c(NCCCN3CCCC3)ncc(C)c1n2C |  |  |  |  |
